ChEMBL document CHEMBL1128750 (J Med Chem, 1995)

Columns and labels:
[1] = (§1) Inhibition of calmodulin-dependent Phosphodiesterase
How it was run: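 Calmodulin-dependent cAMP phosphodiesterase assayed with cyclic [8-3H]AMP as substrate. Tritiated AMP was converted to adenosine by snake venom 5'-nucleotidase, and nucleosides were separated from substrate on Dowex anion exchange resin with 3 mM acetic acid. Basal, calmodulin-independent activity was taken with 1 mM EGTA. Compounds were added in DMSO at several concentrations. IC50 is the mean of triplicates ± standard error.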

[2] = system: MCF7; assay: In vitro cytotoxicity against hormone-responsive MCF-7 cell line.; format: functional, cell-based; conditions: Homo sapiens
How it was run: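 MCF-7 cells kept in DMEM with L-glutamine, gentamycin, fungisone, insulin and 5% FBS. For the assay, 5 × 10³ cells/well were plated in DMEM with 2% carbon-stripped FBS and held 24 h at 37 °C. Compounds were then added in fresh medium for 24 h. Viable cells were read by MTT, triplicate wells per concentration, and IC50 was taken from four concentrations.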

[3] = as §1; remark: listed apart in the source

Row | SMILES | IC50 [1] [µM] | IC50 [2] [µM] | IC50 [3] [µM]
1 | CC/C(=C(\c1ccc(I)cc1)c1ccc(OCCN(C)C)cc1)c1ccccc1 | 2.3 |  | 
2 | CCCCc1ccc(/C(=C(\CC)c2ccccc2)c2ccc(OCCN3CCCC3)cc2)cc1 | 1.8 |  | 
3 | CC/C(=C(\c1ccccc1)c1ccc(OCCN(C)C)cc1)c1ccccc1 [TAMOXIFEN] |  | 14 | 6.8
4 | CC/C(=C(\c1ccc(O)cc1)c1ccc(OCCN(C)C)cc1)c1ccccc1 | 19 | 15.5 | 
5 | C#Cc1ccc(/C(=C(\CC)c2ccccc2)c2ccc(OCCN(C)C)cc2)cc1 | 4.6 |  | 
6 | CCCCc1ccc(/C(=C(\CC)c2ccccc2)c2ccc(OCCN(C)C)cc2)cc1 | 3.7 |  | 
7 | C#Cc1ccc(/C(=C(\CC)c2ccccc2)c2ccc(OCCN3CCCC3)cc2)cc1 | 3.3 | 14.7 | 

The next lines start with results.

Row | IC50 [1] [µM] | SMILES | IC50 [2] [µM] | IC50 [3] [µM]
8 | 1.1 | CC/C(=C(\c1ccc(I)cc1)c1ccc(OCCCN2CCCC2)cc1)c1ccccc1 | 4.5 | 
9 | 1 | CC/C(=C(\c1ccc(I)cc1)c1ccc(OCCCCN2CCCC2)cc1)c1ccccc1 | 4 | 
10 | 1.3 | CC/C(=C(\c1ccc(I)cc1)c1ccc(OCCCCN(C)C)cc1)c1ccccc1 |  | 
11 | 1.5 | CC/C(=C(\c1ccc(I)cc1)c1ccc(OCCN2CCCC2)cc1)c1ccccc1 [IDOXIFENE] | 7.3 | 
12 | 1.4 | CC/C(=C(\c1ccc(I)cc1)c1ccc(OCCCN(C)C)cc1)c1ccccc1 |  | 
